Among the data in ChEMBL document CHEMBL1121387, “Analgesic narcotic antagonists. 1. 8 beta-Alkyl-, 8 beta-acyl-, and 8 beta-(tertiary alcohol)dihydrocodeinones and -dihydromorphinones” (1980) are ED50 values, retold here.

Molecules are shown by their SMILES.

The test system of one assay is Mus musculus. In words: Analgesic activity was measured by acetic acid writhing test in mouse by giving subcutaneous injection. In kind it is functional. Set-up: unit not given here. The method, boiled down:
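Male albino Charles River mice (18–22 g), five per dose, at least three doses per ED50. Salts are given in distilled water; free bases are dissolved with dilute HCl and then diluted with water. Drug is given s.c. 15 min before i.p. 0.5% HOAc (0.4 mL). Writhes are counted for 20 min, starting 5 min post-HOAc, and compared with controls. ED50 with 95% confidence limits by Litchfield–Wilcoxon.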
A general note: In writhing tests, fewer writhes than in controls are read as antinociception.

A further assay deals with Rattus norvegicus. In words: Analgesic activity measured by rat tail flick assay following s.c. administration. It counts as functional. Set-up: unit not given here. Summed up:
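Male albino rats (100–120 g). Two control reaction times are taken 30 min apart before dosing. For agonist activity, test drug is given subcutaneously with no morphine, and tail-flick reaction time is retested 20 min postdrug. Activity is judged against control groups. ED50 values with 95% confidence limits are obtained by Litchfield–Wilcoxon.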
In general terms: In hot-plate and tail-flick tests a longer latency is read as antinociception.

Turning to `C=C[C@H]1CC(=O)[C@@H]2Oc3c(OC)ccc4c3C23CCN(C)C(C4)C13` (stereo partly specified), the ED50 with Mus musculus was 13.8; in the assay on Rattus norvegicus, 130.

In the case of `CCC[C@@H]1CC(=O)[C@@H]2Oc3c(OC)ccc4c3C23CCN(C)C(C4)C13` (stereo partly specified), the ED50 in the assay with Mus musculus and in the assay with Rattus norvegicus was above 25 each time.

Regarding `COc1ccc2c3c1O[C@H]1C(=O)C[C@H](C4CC4)C4C(C2)N(C)CCC341` (stereo partly specified), the ED50 with Mus musculus is reported as 42; in the assay on Rattus norvegicus it was above 25.

Take `COc1ccc2c3c1O[C@H]1C(=O)C[C@H](c4ccccc4)C4C(C2)N(C)CCC341` (stereo partly specified): the ED50 with Mus musculus is above 50.

Consider `CC[C@H]1CC(=O)[C@@H]2Oc3c(OC)ccc4c3C23CCN(C)C(C4)C13` (stereo partly specified), for which the results for the ED50 in the assay on Mus musculus and in the assay with Rattus norvegicus were 1.8 and 20.3, respectively.

On to `CC[C@@H]1CC(=O)[C@@H]2Oc3c(OC)ccc4c3C23CCN(C)C(C4)C13` (stereo partly specified), for which the values for the ED50 in the assay on Mus musculus and in the assay with Rattus norvegicus were 3 and above 30, respectively.

In turn, `C=C(C)[C@H]1CC(=O)[C@@H]2Oc3c(OC)ccc4c3C23CCN(C)C(C4)C13` (stereo partly specified) yielded an ED50 in the assay with Mus musculus above 50.

As to `COc1ccc2c3c1O[C@H]1C(=O)C[C@@H](C)C4C(C2)N(C)CCC341` (stereo partly specified), the ED50 in the assay with Mus musculus is reported as 2; in the assay on Rattus norvegicus, 3.8.

With `CC[C@H]1CC(=O)[C@@H]2Oc3c(O)ccc4c3C23CCN(C)C(C4)C13` (stereo partly specified), the ED50 in the assay on Mus musculus turned out to be 0.41; in the assay on Rattus norvegicus it was 1.12.

With `COc1ccc2c3c1O[C@H]1C(=O)C[C@H](C)C4C(C2)N(C)CCC341` (stereo partly specified), the values for the ED50 in the assay on Mus musculus and in the assay with Rattus norvegicus were 4.9 and 10.2, respectively.

With `COc1ccc2c3c1O[C@H]1C(=O)C[C@H](C(C)C)C4C(C2)N(C)CCC341` (stereo partly specified), the ED50 in the assay with Mus musculus is 21.7; in the assay on Rattus norvegicus, above 55.

With `CCCC[C@H]1CC(=O)[C@@H]2Oc3c(OC)ccc4c3C23CCN(C)C(C4)C13` (stereo partly specified), the ED50 in the assay on Mus musculus was 27; in the assay on Rattus norvegicus, above 50.

As to `CCCCCCCC[C@H]1CC(=O)[C@@H]2Oc3c(OC)ccc4c3C23CCN(C)C(C4)C13` (stereo partly specified), the results for the ED50 with Mus musculus and in the assay on Rattus norvegicus were 25.9 and above 50, respectively.

With `COc1ccc2c3c1O[C@H]1C(=O)C[C@H](C(C)(C)C)C4C(C2)N(C)CCC341` (stereo partly specified), the ED50 in the assay on Mus musculus is listed as 17.6; in the assay on Rattus norvegicus, above 25.

The compound `CCC[C@H]1CC(=O)[C@@H]2Oc3c(OC)ccc4c3C23CCN(C)C(C4)C13` (stereo partly specified) gave an ED50 in the assay with Mus musculus of 17.5.

`C[C@H]1CC(=O)[C@@H]2Oc3c(O)ccc4c3C23CCN(C)C(C4)C13` (stereo partly specified): the ED50 came out at 0.24 in the assay on Mus musculus and 1.6 in the assay with Rattus norvegicus.

Take `CCC(C)[C@H]1CC(=O)C2Oc3c(OC)ccc4c3C23CCN(C)C(C4)C13` (single isomer, unassigned; form 1): the ED50 in the assay on Mus musculus is given as above 25.

The compound `CCC(C)[C@H]1CC(=O)C2Oc3c(OC)ccc4c3C23CCN(C)C(C4)C13` (single isomer, unassigned; form 2) showed an ED50 in the assay with Mus musculus of 14.1.
